Test system: MS2 coat protein
Test: apparent Kd, MS2 coat protein; higher = weaker binding; RNA-MaP array; FMN 200 µM where present
Outline: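 Apparent Kd: the median of filtered binding-curve fits from single clusters. Designs were transcribed on Illumina sequencing-chip clusters by stalled E. coli RNA polymerase and titrated with SNAP-549-labelled MS2 coat protein from 0.7 or 1.5 nM, doubling to 3 µM, in 100 mM Tris-HCl pH 7.5, 80 mM KCl, 4 mM MgCl2, BSA, DTT, yeast tRNA and Tween-20. Each series ran without and then with constant ligand, and green signal was normalised to red-channel RNA signal and control-cluster median Fmax.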

[1] = designed as: OFF switch for flavin mononucleotide, no ligand
[2] = ligand present: flavin mononucleotide, designed as: OFF switch for flavin mononucleotide
[3] = designed as: ON switch for flavin mononucleotide, no ligand
[4] = ligand present: flavin mononucleotide, designed as: ON switch for flavin mononucleotide

GUGUAGUCAGGAUAUACAUAGGAAGAGAAGAGAAGAGAAGGACAUGAGGAUCACCCAUGUAGAAGGGACAGUGU
apparent Kd [1]: 46.7 nM
apparent Kd [2]: 40.9 nM

AUCUUGUCAGGAUAUGACUACAUAAAAAAAAAAAAAUGUAGUCAGAAGGGACAUGAGGAUCACCCAUGUACUAA
apparent Kd [1]: 34.9 nM
apparent Kd [2]: 54.1 nM

GGAGCUCACAUGAACAUGAGGAUCACCCAUGUAAAUUCUCAUGAGGAUAUGGAUCCUAAUUGGAUCCAGAAGGCAUGGAGCUCC
apparent Kd [3]: 1350 nM
apparent Kd [4]: 316 nM

AAAGGCCGAGGAUAUACAUGAGGAUCACCCAUGUGGACUCUGCAGAAUUGAUACCUUGGUAGAAGGUGGACCGG
apparent Kd [1]: 23 nM
apparent Kd [2]: 18.4 nM

GGUUCCAACACAGGAUAUGCUAUCCUUUGGGUAGCAGAAGGGUGAAACAUGAGGAUCACCCAUGUGGAGCCAGGGCGUGAGCCC
apparent Kd [3]: 593 nM
apparent Kd [4]: 63.1 nM

GAAUAUUCGUUGAACAUGAGGAUCACCCAUGUAACUUGACAUGAGGAUAUGGAUUCUAAUUGGAUCCAGAAGGUAUGAAUAUUC
apparent Kd [4]: 91.8 nM

AUGUACCUAGGAUAUACAUGAGGAUCACCCAUGUCACAAAUAAAACACAGGUAUCCUGGUAGAAGGAGGAACAA
apparent Kd [1]: 25 nM
apparent Kd [2]: 105 nM

CGCAUGCGUAGAAUUAGCAGCUGACAGGAUAUGACAUGAGGAUCACCCAUGUGAAUUAAGAAGAGUCAGAAGGGUCACGAUGCG
apparent Kd [1]: 9.98 nM
apparent Kd [2]: 9.98 nM

AAAAAACAUGAGGAUCACCCAUGUGAGGAUAUCACUAGUCAGUCCUCGGAGUGAGUACUGAGAAGGCACAUAAA
apparent Kd [1]: 68.1 nM
apparent Kd [2]: 44.9 nM

UUUACGAAAGUCGAACGAUGUAGCAGAAGGACAUGAGGAUCACCCAUGUCAGCUGUAACAGCCAUGUAGGAUAUGCUACAUCCC
apparent Kd [1]: 5.24 nM
apparent Kd [2]: 6.49 nM

UUCGUGCAGCUUAGCUGUACGCGUACAUGAGGAUCACCCAUGUAGGAUAUGGUAGGCAAAGCUUACUAGAAGGAUAUAGUGAUC
apparent Kd [1]: 129 nM
apparent Kd [2]: 144 nM

CGGUAAACCACAGGAUAUGGCUAGCAUAGCUAGCCAGAAGGGUGGUCGAAACCAUGUAAAUACAUGAGGAUCACCCAUGUAUCC
apparent Kd [3]: 501 nM
apparent Kd [4]: 52.6 nM

AGUUAAUAUCGAGGAUAUGUCUAGACACAUGAGGAUCACCCAUGUAUGUGUAUAGAAGGCAAAAUUAACAGCAUGUUACAUGCA
apparent Kd [3]: 30.6 nM
apparent Kd [4]: 24.9 nM

AUCAGCUCGUCAGGAUAUCCGUCACUGCGUCAGCAGUGUGGUAAGAUCACAUGAGGAUCACCCAUGUAGAAGGGACGAGCUGAU
apparent Kd [1]: 6.08 nM
apparent Kd [2]: 6.5 nM

GCCAGAGCAGGAUAUCUAAUAUGUCACAUGAGGAUCACCCAUGUCCAGCGAAAGCUGGAGGGAGAAGGGCUCUGGC
apparent Kd [1]: 65.6 nM
apparent Kd [2]: 24.4 nM

UAAAAUAGUGUGAGGAUAUGCUGGUCCUUGGAUCAGCAGAAGGCACAUGAGGAUCACCCAUGUAGUUAAUUAUA
apparent Kd [1]: 41.8 nM
apparent Kd [2]: 268 nM

GAAAAGUGAGGAUAUGGUAAUGUAAGUAUGUAGUAUGUAAUCCAGAAGGCACAUGAGGAUCACCCAUGUAAAAG
apparent Kd [1]: 23 nM
apparent Kd [2]: 25.2 nM

UGUCGGAGCAGAGGAUAUUACAUGAGGAUCACCCAUGUAUGAACCAAUAGCUGGAAACAGCAAUGUAAGAAGGAUGCUCCGACA
apparent Kd [1]: 7.14 nM
apparent Kd [2]: 31.4 nM

AAUUGUUUCUGAGGAUAUCAGUAGUAUGCUUUUUGAGAAGGCAGUACAUGAGGAUCACCCAUGUUGUGGUUUGAUAGAAUGAUA
apparent Kd [3]: 193 nM
apparent Kd [4]: 182 nM

GCAUGGUGAGGAUAUGCAGAAGGGCAACGGUCAUCAUGACUACAUGAGGAUCACCCAUGUAGAAGGCACACAUG
apparent Kd [1]: 44.3 nM
apparent Kd [2]: 54.8 nM
